Assays:
[1] = test system: Jurkat; assay: Cytotoxicity against human Jurkat cells by MTT assay; format: functional
Summary of the method: (§1)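 Cytotoxicity was measured by MTT assay across a range of concentrations in human tumour lines, with etoposide as the reference drug. Results are expressed as CC50.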

[2] = test system: K562; assay: Cytotoxicity against human K562 cells by MTT assay; format: functional; summary of the method: as §1
[3] = test system: U-937; assay: Cytotoxicity against human U937 cells by MTT assay; format: functional; summary of the method: as §1
[4] = test system: HeLa; assay: Cytotoxicity against human HeLa cells by MTT assay; format: functional; summary of the method: as §1
[5] = test system: U-937; assay: Induction of apoptosis in human U937 cells assessed as live cells at 0.2 uM measured after 24 hrs by Annexin alexa fluor 488/7AAD staining based flow cytometry (reference value: 98.31%); format: functional
[6] = test system: U-937; assay: Induction of apoptosis in human U937 cells assessed as early apoptotic cells at 0.2 uM measured after 24 hrs by Annexin alexa fluor 488/7AAD staining based flow cytometry (reference value: 1.45%); format: functional
[7] = test system: U-937; assay: Induction of apoptosis in human U937 cells assessed as late apoptotic cells at 0.2 uM measured after 24 hrs by Annexin alexa fluor 488/7AAD staining based flow cytometry (reference value: 0.05%); format: functional
[8] = test system: U-937; assay: Induction of apoptosis in human U937 cells assessed as necrotic cells at 0.2 uM measured after 24 hrs by Annexin alexa fluor 488/7AAD staining based flow cytometry (reference value: 0.19%); format: functional
[9] = test system: U-937; assay: Induction of apoptosis in human U937 cells assessed as live cells at 0.1 uM measured after 24 hrs by Annexin alexa fluor 488/7AAD staining based flow cytometry (reference value: 98.31%); format: functional
[10] = test system: U-937; assay: Induction of apoptosis in human U937 cells assessed as early apoptotic cells at 0.1 uM measured after 24 hrs by Annexin alexa fluor 488/7AAD staining based flow cytometry (reference value: 1.45%); format: functional
[11] = test system: U-937; assay: Induction of apoptosis in human U937 cells assessed as late apoptotic cells at 0.1 uM measured after 24 hrs by Annexin alexa fluor 488/7AAD staining based flow cytometry (reference value: 0.05%); format: functional
[12] = test system: U-937; assay: Induction of apoptosis in human U937 cells assessed as necrotic cells at 0.1 uM measured after 24 hrs by Annexin alexa fluor 488/7AAD staining based flow cytometry (reference value: 0.19%); format: functional
[13] = test system: U-937; assay: Induction of apoptosis in human U937 cells assessed as live cells at 0.05 uM measured after 24 hrs by Annexin alexa fluor 488/7AAD staining based flow cytometry (reference value: 98.31%); format: functional
[14] = test system: U-937; assay: Induction of apoptosis in human U937 cells assessed as early apoptotic cells at 0.05 uM measured after 24 hrs by Annexin alexa fluor 488/7AAD staining based flow cytometry (reference value: 1.45%); format: functional
[15] = test system: U-937; assay: Induction of apoptosis in human U937 cells assessed as late apoptotic cells at 0.05 uM measured after 24 hrs by Annexin alexa fluor 488/7AAD staining based flow cytometry (reference value: 0.05%); format: functional
[16] = test system: U-937; assay: Induction of apoptosis in human U937 cells assessed as necrotic cells at 0.05 uM measured after 24 hrs by Annexin alexa fluor 488/7AAD staining based flow cytometry (reference value: 0.19%); format: functional
[17] = test system: U-937; assay: Induction of apoptosis in human U937 cells assessed as live cells at 0.025 uM measured after 24 hrs by Annexin alexa fluor 488/7AAD staining based flow cytometry (reference value: 98.31%); format: functional
[18] = test system: U-937; assay: Induction of apoptosis in human U937 cells assessed as early apoptotic cells at 0.025 uM measured after 24 hrs by Annexin alexa fluor 488/7AAD staining based flow cytometry (reference value: 1.45%); format: functional
[19] = test system: U-937; assay: Induction of apoptosis in human U937 cells assessed as late apoptotic cells at 0.025 uM measured after 24 hrs by Annexin alexa fluor 488/7AAD staining based flow cytometry (reference value: 0.05%); format: functional
[20] = test system: U-937; assay: Induction of apoptosis in human U937 cells assessed as necrotic cells at 0.025 uM measured after 24 hrs by Annexin alexa fluor 488/7AAD staining based flow cytometry (reference value: 0.19%); format: functional
[21] = test system: U-937; assay: Induction of apoptosis in human U937 cells measured after 24 hrs by Annexin alexa fluor 488/7AAD staining based flow cytometry; format: functional, cell-based
Summary of the method: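 Treated U937 cells were stained with annexin V Alexa Fluor 488 and 7AAD. Fluorescence intensity was read by flow cytometry, with etoposide run as the reference drug.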

[22] = test system: U-937; assay: Cell cycle arrest in human U937 cells assessed as accumulation at G1 phase at 0.2 uM measured after 24 hrs by propidium iodide staining based assay (reference value: 41.98%); format: functional
Summary of the method: (§2)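 U937 cells were exposed to the test agent at 0.2, 0.1, 0.05 or 0.025 μM for 24 h alongside an untreated control. DNA content was measured by propidium iodide staining and flow cytometry, giving the G0/G1, S and G2+M fractions and the hypodiploid pre-G0 (sub-G1) population. Values are means ± SD of three independent experiments, compared with control (p < 0.05, p < 0.01).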

[23] = test system: U-937; assay: Cell cycle arrest in human U937 cells assessed as accumulation at S phase at 0.2 uM measured after 24 hrs by propidium iodide staining based assay (reference value: 45.88%); format: functional; summary of the method: as §2
[24] = test system: U-937; assay: Cell cycle arrest in human U937 cells assessed as accumulation at G2 phase at 0.2 uM measured after 24 hrs by propidium iodide staining based assay (reference value: 10.7%); format: functional; summary of the method: as §2
[25] = test system: U-937; assay: Cell cycle arrest in human U937 cells assessed as accumulation at G2/G1 phase at 0.2 uM measured after 24 hrs by propidium iodide staining based assay (reference value: 1.98%); format: functional
[26] = test system: U-937; assay: Cell cycle arrest in human U937 cells assessed as accumulation at sub-G1 phase at 0.2 uM measured after 24 hrs by propidium iodide staining based assay (reference value: 0.01%); format: functional; summary of the method: as §2
[27] = test system: U-937; assay: Cell cycle arrest in human U937 cells assessed as accumulation at super-G2 phase at 0.2 uM measured after 24 hrs by propidium iodide staining based assay (reference value: 0.45%); format: functional
[28] = test system: U-937; assay: Cell cycle arrest in human U937 cells assessed as accumulation at G1 phase at 0.1 uM measured after 24 hrs by propidium iodide staining based assay (reference value: 41.98%); format: functional; summary of the method: as §2
[29] = test system: U-937; assay: Cell cycle arrest in human U937 cells assessed as accumulation at S phase at 0.1 uM measured after 24 hrs by propidium iodide staining based assay (reference value: 45.88%); format: functional; summary of the method: as §2
[30] = test system: U-937; assay: Cell cycle arrest in human U937 cells assessed as accumulation at G2 phase at 0.1 uM measured after 24 hrs by propidium iodide staining based assay (reference value: 10.7%); format: functional; summary of the method: as §2
[31] = test system: U-937; assay: Cell cycle arrest in human U937 cells assessed as accumulation at G2/G1 phase at 0.1 uM measured after 24 hrs by propidium iodide staining based assay (reference value: 1.98%); format: functional
[32] = test system: U-937; assay: Cell cycle arrest in human U937 cells assessed as accumulation at sub-G1 phase at 0.1 uM measured after 24 hrs by propidium iodide staining based assay (reference value: 0.01%); format: functional; summary of the method: as §2
[33] = test system: U-937; assay: Cell cycle arrest in human U937 cells assessed as accumulation at super-G2 phase at 0.1 uM measured after 24 hrs by propidium iodide staining based assay (reference value: 0.45%); format: functional
[34] = test system: U-937; assay: Cell cycle arrest in human U937 cells assessed as accumulation at G1 phase at 0.05 uM measured after 24 hrs by propidium iodide staining based assay (reference value: 41.98%); format: functional; summary of the method: as §2
[35] = test system: U-937; assay: Cell cycle arrest in human U937 cells assessed as accumulation at S phase at 0.05 uM measured after 24 hrs by propidium iodide staining based assay (reference value: 45.88%); format: functional; summary of the method: as §2
[36] = test system: U-937; assay: Cell cycle arrest in human U937 cells assessed as accumulation at G2 phase at 0.05 uM measured after 24 hrs by propidium iodide staining based assay (reference value: 10.7%); format: functional; summary of the method: as §2
[37] = test system: U-937; assay: Cell cycle arrest in human U937 cells assessed as accumulation at G2/G1 phase at 0.05 uM measured after 24 hrs by propidium iodide staining based assay (reference value: 1.98%); format: functional
[38] = test system: U-937; assay: Cell cycle arrest in human U937 cells assessed as accumulation at sub-G1 phase at 0.05 uM measured after 24 hrs by propidium iodide staining based assay (reference value: 0.01%); format: functional; summary of the method: as §2
[39] = test system: U-937; assay: Cell cycle arrest in human U937 cells assessed as accumulation at super-G2 phase at 0.05 uM measured after 24 hrs by propidium iodide staining based assay (reference value: 0.45%); format: functional
[40] = test system: U-937; assay: Cell cycle arrest in human U937 cells assessed as accumulation at G1 phase at 0.025 uM measured after 24 hrs by propidium iodide staining based assay (reference value: 41.98%); format: functional; summary of the method: as §2
[41] = test system: U-937; assay: Cell cycle arrest in human U937 cells assessed as accumulation at S phase at 0.025 uM measured after 24 hrs by propidium iodide staining based assay (reference value: 45.88%); format: functional; summary of the method: as §2
[42] = test system: U-937; assay: Cell cycle arrest in human U937 cells assessed as accumulation at G2 phase at 0.025 uM measured after 24 hrs by propidium iodide staining based assay (reference value: 10.7%); format: functional; summary of the method: as §2
[43] = test system: U-937; assay: Cell cycle arrest in human U937 cells assessed as accumulation at G2/G1 phase at 0.025 uM measured after 24 hrs by propidium iodide staining based assay (reference value: 1.98%); format: functional
[44] = test system: U-937; assay: Cell cycle arrest in human U937 cells assessed as accumulation at sub-G1 phase at 0.025 uM measured after 24 hrs by propidium iodide staining based assay (reference value: 0.01%); format: functional; summary of the method: as §2
[45] = test system: U-937; assay: Cell cycle arrest in human U937 cells assessed as accumulation at super-G2 phase at 0.025 uM measured after 24 hrs by propidium iodide staining based assay (reference value: 0.45%); format: functional

**Q.** What does the source list for C1CC2CC1CC2N1CN2c3nonc3N3CN(C4CC5CCC4C5)CN4c5nonc5N(C1)C2C34 (stereo not given)?
**A.** Activity [1]: Dose-dependent effect; CC50 [1]: 160 nM; Activity [2]: Dose-dependent effect; CC50 [2]: 210 nM; Activity [3]: Dose-dependent effect; CC50 [3]: 110 nM; Activity [4]: Dose-dependent effect; CC50 [4]: 320 nM; Activity [5]: 23.18%; Activity [6]: 19.35%; Activity [7]: 53.07%; Activity [8]: 4.4%; Activity [9]: 42.25%; Activity [10]: 15.52%; Activity [11]: 40.93%; Activity [12]: 1.31%; Activity [13]: 60.65%; Activity [14]: 10.94%; Activity [15]: 27.01%; Activity [16]: 1.4%; Activity [17]: 71.74%; Activity [18]: 10.44%; Activity [19]: 16.54%; Activity [20]: 1.28%; Activity [21]: Dose-dependent effect; Activity [22]: 17.74%; Activity [23]: 38.89%; Activity [24]: 3.12%; Activity [25]: 1.91%; Activity [26]: 20.66%; Activity [27]: 1.38%; Activity [28]: 34.01%; Activity [29]: 32.87%; Activity [30]: 2.83%; Activity [31]: 1.98%; Activity [32]: 16.73%; Activity [33]: 0.94%; Activity [34]: 30.09%; Activity [35]: 41.7%; Activity [36]: 3.29%; Activity [37]: 1.93%; Activity [38]: 11.01%; Activity [39]: 2.07%; Activity [40]: 35.15%; Activity [41]: 48.65%; Activity [42]: 4.11%; Activity [43]: 1.98%; Activity [44]: 6.37%; Activity [45]: 2.28%

**Q.** How did the Activity [1] turn out when C1CC1N1CN2c3nonc3N3CN(C4CC4)CN4c5nonc5N(C1)C2C34 (stereo not given) was run?
**A.** Dose-dependent effect

**Q.** What about the CC50 [1] of the same molecule?
**A.** 270 nM

**Q.** What about the Activity [2] of the same molecule?
**A.** Dose-dependent effect

**Q.** What about the CC50 [2] of the same molecule?
**A.** 310 nM

**Q.** And the Activity [3]?
**A.** Dose-dependent effect

**Q.** What about the CC50 [3] of the same molecule?
**A.** 250 nM

**Q.** What about the Activity [4] of the same molecule?
**A.** Dose-dependent effect

**Q.** And the CC50 [4]?
**A.** 420 nM

**Q.** C1CCC(N2CN3c4nonc4N4CN(C5CCCC5)CN5c6nonc6N(C2)C3C45)C1 (stereo not given) was tested. Which Activity [1] did it give?
**A.** Dose-dependent effect

**Q.** And the CC50 [1]?
**A.** 510 nM

**Q.** And the Activity [2]?
**A.** Dose-dependent effect

**Q.** What about the CC50 [2] of the same molecule?
**A.** 640 nM

**Q.** And the Activity [3]?
**A.** Dose-dependent effect

**Q.** What about the CC50 [3] of the same molecule?
**A.** 570 nM

**Q.** What about the Activity [4] of the same molecule?
**A.** Dose-dependent effect

**Q.** And the CC50 [4]?
**A.** 980 nM

From ChEMBL document CHEMBL4400581, “First Example of Catalytic Synthesis of Difurazanohexahydrohexaazapyrenes and in Vitro Study of Their Antitumor Activity” (2019)
